# Laboratory results reported in ChEMBL document CHEMBL3271935, “Synthesis and biological activity of some broad-spectrum N-acylphenyglycine cephalosporins” (1977).
# Assays:
# Staphylococcus aureus = experiment: Antibacterial activity against penicillin G resistant Staphylococcus aureus HH 127 assessed as growth inhibition by two-fold agar dilution method; type: functional
# Procedure, shortened: (§1)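 Twofold agar dilution on Trypticase soy agar buffered to pH 6.0. MIC reported in μg/mL.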
# Escherichia coli [1] = experiment: Antibacterial activity against Escherichia coli 12140 assessed as growth inhibition by two-fold agar dilution method; type: functional
# Procedure, shortened: (§2)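 MIC (μg/mL) by twofold agar dilution on Trypticase soy agar buffered to pH 6.0.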
# Klebsiella pneumoniae = experiment: Antibacterial activity against Klebsiella pneumoniae 4200 assessed as growth inhibition by two-fold agar dilution method; type: functional; procedure, shortened: as §2
# Salmonella paratyphi = experiment: Antibacterial activity against Salmonella paratyphi ATCC 12176 assessed as growth inhibition by two-fold agar dilution method; type: functional, Salmonella enterica subsp. enterica serovar Paratyphi A; settings: Salmonella enterica; procedure, shortened: as §1
# Klebsiella aerogenes = experiment: Antibacterial activity against Enterobacter aerogenes ATCC 13048 assessed as growth inhibition by two-fold agar dilution method; type: functional; procedure, shortened: as §2
# Morganella morganii = experiment: Antibacterial activity against indole positive Proteus morganii 179 assessed as growth inhibition by two-fold agar dilution method; type: functional; procedure, shortened: as §2
# Pseudomonas aeruginosa [2] = experiment: Antibacterial activity against Pseudomonas aeruginosa HH 63 assessed as growth inhibition by two-fold agar dilution method; type: functional; procedure, shortened: as §2
# Escherichia coli [3] = experiment: Antibacterial activity against Escherichia coli 12140 infected in sc dosed mouse administered at 1 to 5 hrs measured for 3 days; type: functional; settings: Escherichia coli, 12140, sc; read-out: PD50
# Procedure, shortened: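 Mice infected intraperitoneally with about 2×10^3 organisms per mouse of E. coli 12140 culture diluted in 5% hog gastric mucin, giving uniformly lethal infection. Fourfold dilutions given subcutaneously in equally divided portions at 1 and 5 h postinfection, five groups per compound. Survivors observed 3 days. PD50 is total dose (mg/kg) protecting 50%, calculated by Litchfield–Wilcoxon method.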
# Pseudomonas aeruginosa [4] = experiment: Antibacterial activity against Pseudomonas aeruginosa 1504 assessed as growth inhibition; type: functional
# Procedure, shortened: (§3)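 Broth MIC by the standard microtiter technique in unbuffered Mueller-Hinton broth.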
# Pseudomonas aeruginosa [5] = experiment: Antibacterial activity against Pseudomonas aeruginosa 1042 assessed as growth inhibition; type: functional; procedure, shortened: as §3
# Pseudomonas aeruginosa [6] = experiment: Antibacterial activity against Pseudomonas aeruginosa 219 assessed as growth inhibition; type: functional; procedure, shortened: as §3
# Pseudomonas aeruginosa [7] = experiment: Antibacterial activity against Pseudomonas aeruginosa 647 assessed as growth inhibition; type: functional; procedure, shortened: as §3
# Pseudomonas aeruginosa [8] = experiment: Antibacterial activity against Pseudomonas aeruginosa 864 assessed as growth inhibition; type: functional; procedure, shortened: as §3
# Pseudomonas aeruginosa [9] = experiment: Antibacterial activity against Pseudomonas aeruginosa 1062 assessed as growth inhibition; type: functional; procedure, shortened: as §3
# Pseudomonas aeruginosa [10] = experiment: Antibacterial activity against Pseudomonas aeruginosa 1063 assessed as growth inhibition; type: functional; procedure, shortened: as §3
# Pseudomonas aeruginosa [11] = experiment: Antibacterial activity against Pseudomonas aeruginosa 1106 assessed as growth inhibition; type: functional; procedure, shortened: as §3
SMILES,MIC (Staphylococcus aureus),MIC (Escherichia coli [1]),MIC (Klebsiella pneumoniae),MIC (Salmonella paratyphi),MIC (Klebsiella aerogenes),MIC (Morganella morganii),MIC (Pseudomonas aeruginosa [2]),ED50 (Escherichia coli [3]),MIC (Pseudomonas aeruginosa [4]),MIC (Pseudomonas aeruginosa [5]),MIC (Pseudomonas aeruginosa [6]),MIC (Pseudomonas aeruginosa [7]),MIC (Pseudomonas aeruginosa [8]),MIC (Pseudomonas aeruginosa [9]),MIC (Pseudomonas aeruginosa [10]),MIC (Pseudomonas aeruginosa [11])
Cn1nnnc1SCC1=C(C(=O)[O-])N2C(=O)[C@@H](NC(=O)C(NC(=O)[C@H]3C[C@H]3C(=O)[O-])c3ccccc3)[C@H]2SC1.[Na+].[Na+] (mixture of isomers),6.3 µg/mL,6.3 µg/mL,3.1 µg/mL,3.1 µg/mL,6.3 µg/mL,6.3 µg/mL,200 µg/mL,25 mg/kg,125 µg/mL,250 µg/mL,125 µg/mL,125 µg/mL,500 µg/mL,250 µg/mL,500 µg/mL,> 500 µg/mL
Cn1nnnc1SCC1=C(C(=O)[O-])N2C(=O)[C@@H](NC(=O)C(NC(=O)C3OC3C(=O)[O-])c3ccccc3)[C@H]2SC1.[Na+].[Na+] (mixture of isomers),6.3 µg/mL,0.8 µg/mL,0.8 µg/mL,1.6 µg/mL,1.6 µg/mL,0.4 µg/mL,50 µg/mL,7 mg/kg,63 µg/mL,63 µg/mL,125 µg/mL,63 µg/mL,500 µg/mL,63 µg/mL,500 µg/mL,500 µg/mL
Cn1nnnc1SCC1=C(C(=O)[O-])N2C(=O)[C@@H](NC(=O)C(NC(=O)[C@@H]3O[C@@H]3C(=O)[O-])c3ccccc3)[C@H]2SC1.[Na+].[Na+] (mixture of isomers),12.5 µg/mL,6.3 µg/mL,3.1 µg/mL,6.3 µg/mL,12.5 µg/mL,3.1 µg/mL,200 µg/mL,35 mg/kg,500 µg/mL,> 500 µg/mL,500 µg/mL,> 500 µg/mL,500 µg/mL,> 500 µg/mL,> 500 µg/mL,> 500 µg/mL
Cn1nnnc1SCC1=C(C(=O)[O-])N2C(=O)[C@@H](NC(=O)C(NC(=O)C3CCC(C(=O)[O-])O3)c3ccccc3)[C@H]2SC1.[Na+].[Na+] (mixture of isomers),3.1 µg/mL,3.1 µg/mL,1.6 µg/mL,3.1 µg/mL,3.1 µg/mL,1.6 µg/mL,100 µg/mL,25 mg/kg,63 µg/mL,125 µg/mL,125 µg/mL,125 µg/mL,500 µg/mL,125 µg/mL,250 µg/mL,500 µg/mL
Cn1nnnc1SCC1=C(C(=O)[O-])N2C(=O)[C@@H](NC(=O)C(NC(=O)C3CO3)c3ccccc3)[C@H]2SC1.[Na+] (mixture of isomers),1.6 µg/mL,12.5 µg/mL,6.3 µg/mL,6.3 µg/mL,12.5 µg/mL,3.1 µg/mL,200 µg/mL,45 mg/kg,500 µg/mL,> 500 µg/mL,> 500 µg/mL,> 500 µg/mL,> 500 µg/mL,> 500 µg/mL,> 500 µg/mL,> 500 µg/mL
Cn1nnnc1SCC1=C(C(=O)[O-])N2C(=O)[C@@H](NC(=O)[C@H](NC(=O)[C@H]3O[C@@H]3C(=O)[O-])c3ccccc3)[C@H]2SC1.[Na+].[Na+] (mixture of isomers),1.6 µg/mL,25 µg/mL,12.5 µg/mL,12.5 µg/mL,25 µg/mL,25 µg/mL,> 200 µg/mL,150 mg/kg,–,–,–,–,–,–,–,–
"CC(=O)OCC1=C(C(=O)[O-])N2C(=O)[C@@H](NC(=O)C(NC(=O)C3OC3C(=O)[O-])c3ccccc3)[C@H]2SC1.[Na+].[Na+] (single isomer, unassigned; diastereomer 1)",6.3 µg/mL,1.6 µg/mL,0.8 µg/mL,1.6 µg/mL,3.1 µg/mL,3.1 µg/mL,100 µg/mL,12.5 mg/kg,–,–,–,–,–,–,–,–
"CC(=O)OCC1=C(C(=O)[O-])N2C(=O)[C@@H](NC(=O)C(NC(=O)[C@@H]3O[C@@H]3C(=O)[O-])c3ccccc3)[C@H]2SC1.[Na+].[Na+] (single isomer, unassigned; diastereomer 2)",12.5 µg/mL,12.5 µg/mL,6.3 µg/mL,6.3 µg/mL,25 µg/mL,200 µg/mL,> 200 µg/mL,72 mg/kg,–,–,–,–,–,–,–,–
CC(=O)OCC1=C(C(=O)O)N2C(=O)[C@@H](NC(=O)[C@H](N)c3ccccc3)[C@H]2SC1 [CEPHALOGLYCIN],3.1 µg/mL,3.1 µg/mL,3.1 µg/mL,3.1 µg/mL,50 µg/mL,> 200 µg/mL,> 200 µg/mL,–,–,–,–,–,–,–,–,–
CC(=O)OCC1=C(C(=O)O)N2C(=O)[C@@H](NC(=O)Cc3cccs3)[C@H]2SC1 [CEPHALOTHIN],0.2 µg/mL,3.1 µg/mL,1.6 µg/mL,0.8 µg/mL,12.5 µg/mL,> 200 µg/mL,> 200 µg/mL,50 mg/kg,–,–,–,–,–,–,–,–
